{
  "source": "ChEMBL document CHEMBL4229344",
  "about": "(Eur J Med Chem, 2018)",
  "key": {"[1]": {"test_system": "Tyrosine-protein kinase ABL1 (Homo sapiens), P00519 [H396P]", "assay": "Binding affinity to human phosphorylated ABL1 H396P mutant (S229 to K512 residues) expressed in mammalian expression system assessed as residual binding level at 1 uM by Kinomescan method relative to control", "procedure,_shortened": "(§1)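 Single-concentration (1 μM) competition-binding screen run by KINOMEscan against a panel of 468 purified kinases and mutants. The read-out is the relative binding activity of the test compound to each kinase.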"}, "[2]": {"target": "Calcium/calmodulin-dependent protein kinase type 1G (Homo sapiens) (UniProt Q96NX5)", "sequence (Q96NX5 whole entry, the tested form may be a part)": "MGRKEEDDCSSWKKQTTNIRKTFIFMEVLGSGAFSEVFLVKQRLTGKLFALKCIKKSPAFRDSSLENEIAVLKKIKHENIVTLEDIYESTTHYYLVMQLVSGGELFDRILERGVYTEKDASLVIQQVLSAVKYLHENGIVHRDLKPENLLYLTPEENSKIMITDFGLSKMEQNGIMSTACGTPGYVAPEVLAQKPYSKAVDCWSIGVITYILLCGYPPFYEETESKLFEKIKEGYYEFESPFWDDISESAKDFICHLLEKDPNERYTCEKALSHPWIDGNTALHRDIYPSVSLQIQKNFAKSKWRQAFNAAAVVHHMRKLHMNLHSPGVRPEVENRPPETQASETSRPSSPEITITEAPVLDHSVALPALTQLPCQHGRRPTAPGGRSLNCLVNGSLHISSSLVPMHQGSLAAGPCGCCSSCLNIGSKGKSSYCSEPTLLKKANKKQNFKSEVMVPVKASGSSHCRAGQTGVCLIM", "assay": "Binding affinity to wild-type human partial length CAMK1G (M1 to A342 residues) expressed in bacterial expression system assessed as residual binding level at 1 uM by Kinomescan method relative to control"}, "[3]": {"target": "Macrophage colony-stimulating factor 1 receptor (Homo sapiens) (UniProt P07333)", "assay": "Binding affinity to wild-type human partial length autoinhibited CSF1R (Y538 to S939 residues) expressed in mammalian expression system assessed as residual binding level at 1 uM by Kinomescan method relative to control"}, "[4]": {"target": "Death-associated protein kinase 2 (Homo sapiens) (UniProt Q9UIK4)", "sequence (Q9UIK4 whole entry, looked up, the tested form may be a part)": "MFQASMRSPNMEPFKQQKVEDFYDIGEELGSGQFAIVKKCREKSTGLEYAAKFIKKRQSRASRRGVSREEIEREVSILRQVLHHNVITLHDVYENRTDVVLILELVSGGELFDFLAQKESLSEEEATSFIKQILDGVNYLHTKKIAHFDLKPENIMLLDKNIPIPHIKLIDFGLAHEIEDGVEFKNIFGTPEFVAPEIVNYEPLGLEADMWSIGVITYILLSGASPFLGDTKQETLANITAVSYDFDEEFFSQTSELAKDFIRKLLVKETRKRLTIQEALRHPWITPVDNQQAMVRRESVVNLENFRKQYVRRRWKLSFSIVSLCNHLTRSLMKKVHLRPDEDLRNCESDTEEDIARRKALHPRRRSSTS", "assay": "Binding affinity to wild-type human full length DAPK2 (M1 to S370 residues) expressed in bacterial expression system assessed as residual binding level at 1 uM by Kinomescan method relative to control", "procedure,_shortened": "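KINOMEscan competition binding against 468 purified kinases/mutants, test compound at 1 µM; residual binding relative to control.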"}, "[5]": {"target": "Myotonin-protein kinase (Homo sapiens) (UniProt Q09013)", "assay": "Binding affinity to wild-type human partial length DMPK (V47 to V415 residues) expressed in bacterial expression system assessed as residual binding level at 1 uM by Kinomescan method relative to control", "procedure,_shortened": "(§2)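 Kinome-wide competition binding screen against a panel of 468 purified kinases/mutants, with the test compound at a single concentration of 1 μM. Read-out is the relative binding activity of each kinase in the presence of compound.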"}, "[6]": {"target": "Dual specificity tyrosine-phosphorylation-regulated kinase 2 (Homo sapiens) (UniProt Q92630)", "sequence (Q92630 whole entry, the tested form may be a part)": "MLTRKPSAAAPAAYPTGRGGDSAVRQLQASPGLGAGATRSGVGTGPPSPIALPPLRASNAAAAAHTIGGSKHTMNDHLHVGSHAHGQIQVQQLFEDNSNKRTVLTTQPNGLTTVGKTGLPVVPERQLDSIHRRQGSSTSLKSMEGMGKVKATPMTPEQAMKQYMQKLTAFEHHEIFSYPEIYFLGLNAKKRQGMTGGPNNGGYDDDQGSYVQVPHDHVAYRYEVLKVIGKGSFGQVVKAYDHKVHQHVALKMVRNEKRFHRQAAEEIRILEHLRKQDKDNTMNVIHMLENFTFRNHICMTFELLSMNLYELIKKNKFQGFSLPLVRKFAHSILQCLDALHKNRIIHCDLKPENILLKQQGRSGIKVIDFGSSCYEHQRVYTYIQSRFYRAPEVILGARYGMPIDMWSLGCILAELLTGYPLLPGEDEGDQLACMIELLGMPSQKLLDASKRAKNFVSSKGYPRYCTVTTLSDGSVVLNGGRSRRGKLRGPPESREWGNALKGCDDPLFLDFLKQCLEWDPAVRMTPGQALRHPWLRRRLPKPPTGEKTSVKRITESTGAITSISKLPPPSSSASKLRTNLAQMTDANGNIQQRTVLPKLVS", "assay": "Binding affinity to wild-type human full length DYRK2 (M1 to S528 residues) expressed in mammalian expression system assessed as residual binding level at 1 uM by Kinomescan method relative to control", "procedure,_shortened": "as §1"}, "[7]": {"target": "G protein-coupled receptor kinase 4 (Homo sapiens) (UniProt P32298)", "sequence (P32298 whole entry, looked up, the tested form may be a part)": "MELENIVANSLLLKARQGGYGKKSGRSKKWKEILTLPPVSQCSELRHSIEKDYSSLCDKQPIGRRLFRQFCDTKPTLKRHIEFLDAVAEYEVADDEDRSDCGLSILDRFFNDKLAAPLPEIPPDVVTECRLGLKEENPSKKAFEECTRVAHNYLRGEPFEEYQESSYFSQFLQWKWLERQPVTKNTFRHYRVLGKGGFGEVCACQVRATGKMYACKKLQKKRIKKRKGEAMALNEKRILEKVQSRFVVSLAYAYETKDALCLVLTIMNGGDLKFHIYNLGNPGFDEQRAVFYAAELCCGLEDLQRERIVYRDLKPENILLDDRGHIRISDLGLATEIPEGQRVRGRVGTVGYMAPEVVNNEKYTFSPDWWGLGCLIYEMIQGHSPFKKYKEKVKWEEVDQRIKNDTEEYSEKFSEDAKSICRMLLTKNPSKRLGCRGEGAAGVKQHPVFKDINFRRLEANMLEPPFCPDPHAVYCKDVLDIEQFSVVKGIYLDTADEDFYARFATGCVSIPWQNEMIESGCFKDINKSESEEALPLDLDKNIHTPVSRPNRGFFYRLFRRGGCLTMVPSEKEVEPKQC", "assay": "Binding affinity to wild-type human full length GRK4 (M1 to C578 residues) expressed in bacterial expression system assessed as residual binding level at 1 uM by Kinomescan method relative to control", "procedure,_shortened": "as §1"}, "[8]": {"target": "Homeodomain-interacting protein kinase 3 (Homo sapiens) (UniProt Q9H422)", "sequence (Q9H422 whole entry, looked up, the tested form may be a part)": "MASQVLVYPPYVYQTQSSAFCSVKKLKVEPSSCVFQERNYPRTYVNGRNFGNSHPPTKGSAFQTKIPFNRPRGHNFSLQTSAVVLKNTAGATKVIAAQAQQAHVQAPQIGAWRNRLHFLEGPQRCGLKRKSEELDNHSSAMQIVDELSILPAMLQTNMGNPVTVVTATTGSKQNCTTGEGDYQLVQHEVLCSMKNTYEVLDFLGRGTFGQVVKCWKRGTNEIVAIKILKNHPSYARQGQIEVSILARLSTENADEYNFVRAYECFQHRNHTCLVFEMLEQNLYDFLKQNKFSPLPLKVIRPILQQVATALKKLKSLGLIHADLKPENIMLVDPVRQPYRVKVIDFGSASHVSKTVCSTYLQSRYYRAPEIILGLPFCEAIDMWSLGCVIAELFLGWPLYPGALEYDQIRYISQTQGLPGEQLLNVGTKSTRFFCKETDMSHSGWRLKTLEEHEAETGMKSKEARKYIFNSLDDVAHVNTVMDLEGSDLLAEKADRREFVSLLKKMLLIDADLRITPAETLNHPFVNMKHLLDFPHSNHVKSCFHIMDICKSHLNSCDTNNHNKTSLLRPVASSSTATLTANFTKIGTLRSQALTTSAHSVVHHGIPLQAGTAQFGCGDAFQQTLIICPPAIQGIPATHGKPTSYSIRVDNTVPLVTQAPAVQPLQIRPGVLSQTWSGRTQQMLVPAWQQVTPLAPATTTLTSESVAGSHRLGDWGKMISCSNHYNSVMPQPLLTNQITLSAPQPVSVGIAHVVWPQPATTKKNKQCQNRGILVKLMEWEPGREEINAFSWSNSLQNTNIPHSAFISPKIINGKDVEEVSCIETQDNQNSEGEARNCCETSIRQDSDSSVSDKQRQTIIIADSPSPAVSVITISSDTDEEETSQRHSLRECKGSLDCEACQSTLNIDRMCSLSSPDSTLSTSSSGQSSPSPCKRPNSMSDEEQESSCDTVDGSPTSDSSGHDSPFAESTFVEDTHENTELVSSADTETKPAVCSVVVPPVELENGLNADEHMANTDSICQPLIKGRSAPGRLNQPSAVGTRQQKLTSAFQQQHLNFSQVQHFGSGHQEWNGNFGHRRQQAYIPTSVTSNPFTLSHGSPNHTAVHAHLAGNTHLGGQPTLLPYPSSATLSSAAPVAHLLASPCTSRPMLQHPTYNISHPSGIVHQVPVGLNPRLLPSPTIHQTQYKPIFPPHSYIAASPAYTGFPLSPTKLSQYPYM", "assay": "Binding affinity to wild-type human partial length HIPK3 (M153 to N562 residues) expressed in mammalian expression system assessed as residual binding level at 1 uM by Kinomescan method relative to control"}, "[9]": {"target": "Homeodomain-interacting protein kinase 4 (Homo sapiens) (UniProt Q8NE63)", "assay": "Binding affinity to wild-type human partial length HIPK4 (M1 to V384 residues) expressed in bacterial expression system assessed as residual binding level at 1 uM by Kinomescan method relative to control", "procedure,_shortened": "as §2"}, "[10]": {"target": "Tyrosine-protein kinase ITK/TSK (Homo sapiens) (UniProt Q08881)", "assay": "Binding affinity to wild-type human partial length ITK (R335 to L620 residues) expressed in bacterial expression system assessed as residual binding level at 1 uM by Kinomescan method relative to control"}, "[11]": {"test_system": "Mast/stem cell growth factor receptor Kit (Homo sapiens), P10721 [L576P]", "assay": "Binding affinity to human partial length KIT L576P mutant (Y545 to D952 residues) expressed in bacterial expression system assessed as residual binding level at 1 uM by Kinomescan method relative to control", "procedure,_shortened": "(§3)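 Kinome-wide single-concentration binding screen (KINOMEscan) at 1 μM against a panel of 468 purified kinases and mutants. Read-out is relative binding of each kinase compared with control. Selectivity across the panel was summarised as an S(10) score.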"}, "[12]": {"test_system": "Phosphatidylinositol 4,5-bisphosphate 3-kinase catalytic subunit alpha isoform (Homo sapiens), P42336 [H1047L]", "assay": "Binding affinity to human partial length PIK3CA H1047L mutant (R108 to N1068 residues) expressed in mammalian expression system assessed as residual binding level at 1 uM by Kinomescan method relative to control", "procedure,_shortened": "as §3"}, "[13]": {"target": "Phosphatidylinositol 4,5-bisphosphate 3-kinase catalytic subunit delta isoform (Homo sapiens) (UniProt O00329)", "sequence (O00329 whole entry, the tested form may be a part, canonical isoform)": "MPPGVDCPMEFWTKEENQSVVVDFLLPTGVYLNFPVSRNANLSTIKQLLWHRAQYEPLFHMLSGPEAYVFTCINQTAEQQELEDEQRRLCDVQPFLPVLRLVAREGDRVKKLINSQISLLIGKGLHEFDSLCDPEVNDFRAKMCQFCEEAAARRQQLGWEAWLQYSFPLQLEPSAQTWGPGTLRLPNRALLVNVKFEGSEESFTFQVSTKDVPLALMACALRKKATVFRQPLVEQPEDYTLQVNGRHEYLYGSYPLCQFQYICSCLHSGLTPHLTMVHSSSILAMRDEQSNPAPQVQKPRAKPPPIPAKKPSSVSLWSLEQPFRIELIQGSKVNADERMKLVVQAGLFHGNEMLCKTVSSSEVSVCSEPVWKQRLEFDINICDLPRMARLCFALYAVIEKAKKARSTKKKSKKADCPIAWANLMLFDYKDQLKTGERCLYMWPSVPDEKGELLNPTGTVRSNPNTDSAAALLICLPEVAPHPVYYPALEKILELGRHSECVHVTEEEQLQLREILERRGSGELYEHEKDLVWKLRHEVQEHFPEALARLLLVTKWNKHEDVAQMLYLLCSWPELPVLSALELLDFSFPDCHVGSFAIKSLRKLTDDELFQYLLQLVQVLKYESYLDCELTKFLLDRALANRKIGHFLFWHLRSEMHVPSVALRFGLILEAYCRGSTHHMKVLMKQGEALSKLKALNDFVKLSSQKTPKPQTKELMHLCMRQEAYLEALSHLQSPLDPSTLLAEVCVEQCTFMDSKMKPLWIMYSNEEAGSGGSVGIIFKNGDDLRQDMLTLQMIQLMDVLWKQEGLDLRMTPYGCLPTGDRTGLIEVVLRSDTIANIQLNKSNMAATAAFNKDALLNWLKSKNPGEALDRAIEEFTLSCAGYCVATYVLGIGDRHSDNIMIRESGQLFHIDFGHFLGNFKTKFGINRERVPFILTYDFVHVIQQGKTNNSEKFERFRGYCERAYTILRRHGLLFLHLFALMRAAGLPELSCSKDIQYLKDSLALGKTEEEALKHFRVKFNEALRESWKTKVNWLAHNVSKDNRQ", "assay": "Binding affinity to wild-type human partial length PIK3CD (R108 to Q1044 residues) expressed in mammalian expression system assessed as residual binding level at 1 uM by Kinomescan method relative to control"}, "[14]": {"target": "Serine/threonine-protein kinase PLK3 (Homo sapiens) (UniProt Q9H4B4)", "sequence (Q9H4B4 whole entry, looked up, the tested form may be a part)": "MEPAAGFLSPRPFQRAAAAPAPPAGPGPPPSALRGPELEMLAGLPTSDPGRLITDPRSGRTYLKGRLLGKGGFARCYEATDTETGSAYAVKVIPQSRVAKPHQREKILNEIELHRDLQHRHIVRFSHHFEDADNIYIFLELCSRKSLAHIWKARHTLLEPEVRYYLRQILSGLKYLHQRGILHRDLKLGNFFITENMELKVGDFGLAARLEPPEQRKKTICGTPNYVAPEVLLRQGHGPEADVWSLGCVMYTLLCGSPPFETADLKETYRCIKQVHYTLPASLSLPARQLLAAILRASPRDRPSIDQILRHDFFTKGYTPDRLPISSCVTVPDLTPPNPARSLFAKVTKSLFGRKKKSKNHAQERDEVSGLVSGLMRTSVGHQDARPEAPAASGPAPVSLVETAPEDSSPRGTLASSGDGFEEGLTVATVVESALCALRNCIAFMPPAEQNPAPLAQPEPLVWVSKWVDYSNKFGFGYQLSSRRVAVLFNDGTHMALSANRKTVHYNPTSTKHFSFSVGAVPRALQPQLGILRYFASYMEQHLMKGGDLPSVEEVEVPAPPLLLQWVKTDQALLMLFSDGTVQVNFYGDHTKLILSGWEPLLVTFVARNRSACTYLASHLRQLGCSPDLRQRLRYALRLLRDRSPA", "assay": "Binding affinity to wild-type human partial length PLK3 (A42 to L334 residues) expressed in mammalian expression system assessed as residual binding level at 1 uM by Kinomescan method relative to control", "procedure,_shortened": "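KINOMEscan competition binding against a panel of 468 purified kinases/mutants, compound tested at 1 μM; readout is relative binding activity versus control.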"}, "[15]": {"target": "Rho-associated protein kinase 2 (Homo sapiens) (UniProt O75116)", "assay": "Binding affinity to wild-type human partial length ROCK2 (M1 to T431 residues) expressed in mammalian expression system assessed as residual binding level at 1 uM by Kinomescan method relative to control"}, "[16]": {"target": "Ribosomal protein S6 kinase alpha-5 (Homo sapiens) (UniProt O75582)", "assay": "Binding affinity to wild-type human partial length C-terminal RPS6KA5 kinase domain 2 (V390 to T718 residues) expressed in bacterial expression system assessed as residual binding level at 1 uM by Kinomescan method relative to control"}, "[17]": {"target": "Dual specificity testis-specific protein kinase 1 (Homo sapiens) (UniProt Q15569)", "assay": "Binding affinity to wild-type human full length TESK1 (R37 to S626 residues) expressed in bacterial expression system assessed as residual binding level at 1 uM by Kinomescan method relative to control", "procedure,_shortened": "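Single-concentration KINOMEscan (DiscoverX) binding screen at 1 μM against a panel of 468 purified kinases and mutants. The read-out is binding relative to control.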"}, "[18]": {"assay": "MRT (0 to t) in Sprague-Dawley rat at 1 mg/kg, iv", "assay_type": "ADME, organism-based", "details": "in vivo"}, "[19]": {"assay": "Half life in Sprague-Dawley rat at 1 mg/kg, iv", "assay_type": "ADME, organism-based", "details": "in vivo"}, "EOL1 [20]": {"test_system": "EOL1", "assay": "Antitumor activity against human EOL-1 cells xenografted in nu/nu mouse assessed as induction of apoptosis at 25 to 100 mg/kg/day, ip by DAB staining-based TUNEL assay", "assay_type": "functional, organism-based", "procedure,_shortened": "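Female nu/nu mice (6 weeks) given subcutaneous right-flank injection of 5 million EOL-1 cells in PBS/Matrigel 1:1. At 200–400 mm3 tumors, randomized to groups of 6 and dosed daily i.p. for 14 days at 25, 50 or 100 mg/kg/d in 0.5% methylcellulose/0.4% Tween80. Tumor volume = W²×L/2, measured daily.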"}, "EOL1 [21]": {"test_system": "EOL1", "assay": "Antitumor activity against human EOL-1 cells engrafted in ip dosed NOD-SCID mouse assessed as increase in mouse survival administered 3 weeks post cell inoculation", "assay_type": "functional, organism-based", "procedure,_shortened": "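Daily i.p. dosing started 3 weeks after inoculation at 7.5, 15 or 30 mg/kg/day. Mice monitored daily and euthanized when moribund or at hind-limb paralysis. Bone marrow cells, after red-cell lysis, stained with PE anti-HLA-ABC and counted by flow cytometry.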"}},
  "note": "Activity calls are given as the source filed them. No cut-off for these calls is given here.",
  "data": [
    {"smiles": "Cc1ccc(NC(=O)c2ccc(CN(CCN(C)C)C(=O)c3cccnc3)cc2)cc1Nc1nccc(-c2cccnc2)n1", "values": [
      {"measurement": "Activity", "setting": "[1]", "result": 97, "unit": "%"},
      {"measurement": "Activity", "setting": "[2]", "result": 100, "unit": "%"},
      {"measurement": "Activity", "setting": "[3]", "result": 100, "unit": "%"},
      {"measurement": "Activity", "setting": "[4]", "result": 94, "unit": "%"},
      {"measurement": "Activity", "setting": "[5]", "result": 89, "unit": "%"},
      {"measurement": "Activity", "setting": "[6]", "result": 100, "unit": "%"},
      {"measurement": "Activity", "setting": "[7]", "result": 88, "unit": "%"},
      {"measurement": "Activity", "setting": "[8]", "result": 93, "unit": "%"},
      {"measurement": "Activity", "setting": "[9]", "result": 74, "unit": "%"},
      {"measurement": "Activity", "setting": "[10]", "result": 100, "unit": "%"},
      {"measurement": "Activity", "setting": "[11]", "result": 0.6, "unit": "%"},
      {"measurement": "Activity", "setting": "[12]", "result": 88, "unit": "%"},
      {"measurement": "Activity", "setting": "[13]", "result": 100, "unit": "%"},
      {"measurement": "Activity", "setting": "[14]", "result": 79, "unit": "%"},
      {"measurement": "Activity", "setting": "[15]", "result": 100, "unit": "%"},
      {"measurement": "Activity", "setting": "[16]", "result": 89, "unit": "%"},
      {"measurement": "Activity", "setting": "[17]", "result": 100, "unit": "%"},
      {"measurement": "MRT last", "setting": "[18]", "result": 53.5, "unit": "min"},
      {"measurement": "half-life", "setting": "[19]", "result": 123, "unit": "min"},
      {"measurement": "Activity", "setting": "EOL1 [20]", "result": "Active"},
      {"measurement": "Activity", "setting": "EOL1 [21]", "result": "Dose-dependent effect"}
    ]}
  ]
}
